# Screening results deposited in PubChem BioAssay by several laboratories.
# Shown are actives, neighbours in structure and some others; about 1.6% of the full set was active somewhere.
# MT1-MMP act inh = MT1-MMP (human) activation inhibition; HT1080 RFP-PRO-GFP cells, GFP/RFP ratio fluorescence, overnight; percent of plate control window, DMSO zero; GFP/RFP ratio change, % at 20 µM; 360,000 compounds, 0.061% hits; AID 651647;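 active means GFP/RFP ratio change of at least 30% with cell ATP level not reduced by more than half and red fluorescence within 50% of control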
#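 Assay system: HT1080 cells carrying an RFP-PRO-GFP reporter | Dosing: Single dose of 20 µM compound, 1% DMSO final | Incubation: Cells overnight before dosing, compound overnight, 37 °C, 5% CO2 | Evaluation: GFP/RFP fluorescence ratio | Control set: DMSO and RFP-L50D-GFP cell wells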
# DDE Tn7 FP inh = inhibitors of Tn7 peptide binding to human fibrin DD(E) | 370,000 compounds, 0.13% hits | FP displacement of FITC-Tn7 peptide from fibrin DD(E); 0% = median of compound wells per plate | inhibition, % at 8.3 µM;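 active means inhibition above the mean of compounds falling within the control limits plus 3 SD of them, cut at about 14% in these data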;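 further: 0% = plate median of compound wells and 100% = 10 µM Aha-Tn7 peptide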
#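 system = human fibrin DD(E) protein | quantity = DD(E) 2 µM final | medium = Tris/NaCl/CaCl2 buffer, pH 7.8 | also added = labelled Tn7 tracer, 0.1 µM | compound dosing = single point at 8.3 µM | timing = compound with protein 10 min, then 3 h after probe, room temperature | signal = FP measurement | benchmarks = Aha-Tn7 high control | repeats = one replicate per compound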
# Tn6 DDE FP = inhibitors of Tn6 peptide binding to human fibrin DD(E); Fibrin DD(E) TRITC-Tn6 fluorescence polarization displacement; inhibition, % at 8.3 µM; 370,000 compounds, 0.21% hits; AID 720509;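 active means inhibition above a per-campaign cutoff: mean of compounds within control limits plus 3 SD, cut at about 15% in these data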;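 further: 0% = median of all compound wells on the plate and 100% = blocking peptide control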
# ADAM10 inh = ADAM10 inhibition, QFRET primary screen; O14672; recombinant ADAM10, EDANS/DABCYL FRET peptide cleavage, 3 h; inhibition, % at 7 µM; 370,000 compounds, 0.62% hits; AID 720582;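 active means inhibition above a per-campaign cutoff equal to the mean of compounds falling between control-based bounds plus 3 SD, cut at about 20% in these data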;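 further: 0% = DMSO wells while the 100% control is not disclosed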
# ADAM17 inh = inhibitors of human ADAM17; P78536; recombinant ADAM17, EDANS/DABCYL FRET peptide cleavage; inhibition, % at 6.95 µM; 370,000 compounds, 0.83% hits;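 active means inhibition above the mean of compounds lying between control limits plus 3 SD, set per campaign, cut at about 8.5% in these data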;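 further: 0% = DMSO-only wells as the low control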
# Target sequence (P78536 215-824 limits assumed): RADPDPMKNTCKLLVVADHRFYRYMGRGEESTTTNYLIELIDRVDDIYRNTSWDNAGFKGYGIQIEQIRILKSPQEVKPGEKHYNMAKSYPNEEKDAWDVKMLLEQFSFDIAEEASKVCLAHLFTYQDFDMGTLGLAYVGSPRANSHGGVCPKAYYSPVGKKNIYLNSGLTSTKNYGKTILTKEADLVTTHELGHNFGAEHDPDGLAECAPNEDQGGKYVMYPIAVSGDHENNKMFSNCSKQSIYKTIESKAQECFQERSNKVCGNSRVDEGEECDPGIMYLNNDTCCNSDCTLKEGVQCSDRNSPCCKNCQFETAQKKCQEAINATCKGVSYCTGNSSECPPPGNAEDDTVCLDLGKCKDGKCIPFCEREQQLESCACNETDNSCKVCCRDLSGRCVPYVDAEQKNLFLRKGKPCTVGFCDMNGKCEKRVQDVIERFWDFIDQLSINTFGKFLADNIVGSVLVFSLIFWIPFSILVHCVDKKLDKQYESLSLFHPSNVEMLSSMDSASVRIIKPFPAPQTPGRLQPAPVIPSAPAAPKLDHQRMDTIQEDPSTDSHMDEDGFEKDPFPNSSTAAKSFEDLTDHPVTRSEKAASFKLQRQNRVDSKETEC
# Tn6 DDE ctr = counter-screen hit for Tn6 peptide-fibrin DD(E) binding disruption; shares compounds with Tn6 DDE FP; TRITC-Tn6 fluorescence polarization displacement; 0% = median of compound wells, not DMSO; inhibition, % at 8.3 µM; 680 compounds, 2% hits; AID 720621;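 active means inhibition above the mean of test compounds lying between the control limits plus 3 SD of those, cut at about 14% in these data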;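 further: 0% = median of compound wells and 100% = wells with Aha-Tn7 blocking peptide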
# DDE Tn6 confirm = DD(E)-Tn6 binding inhibition, FP confirmation. shares compounds with Tn6 DDE FP. FP displacement of TRITC-Tn6 peptide from DD(E); 0% = per-plate median of test wells. inhibition, % at 8.3 µM. 680 compounds, 10% hits;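 active means inhibition above the mean of compounds lying within the control limits plus 3 SD, cut at about 16% in these data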;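 further: 100% = high control wells holding a competing inhibitor peptide at 10 µM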
# The depositor's hits bear a star; i = inactive; . = no result shown.
SMILES,MT1-MMP act inh,DDE Tn7 FP inh,Tn6 DDE FP,ADAM10 inh,ADAM17 inh,Tn6 DDE ctr,DDE Tn6 confirm
CCOc1ccc2noc3c2c1C(=O)c1ccccc1-3,-79.0,-9.4,41.1*,0.8,-2.1,53.3*,10.4
COc1ccccc1-n1c(SCC(=O)NC2CCS(=O)(=O)C2)nc2ccccc2c1=O (configuration not stated),1.8,2.4,15.5*,-8.6,1.7,6.9,3.5
COc1ccc(NC(=O)Cn2c(=O)cnc3ccccc32)cc1S(=O)(=O)N1CCCCC1,7.1,-2.6,27.1*,2.1,1.9,3.9,3.1
COc1ccc(C(C)=O)cc1CSC(=S)N1CCSCC1,.,2.7,10.6,3.9,3.2,.,.
CC(C)[C@H](NC(=O)OCc1ccccc1)C(=O)N[C@@H](Cc1ccccc1)C1(O)CN(C)C(C(=O)NCc2ccccn2)CO1 (some centres not stated),.,4.9,4.7,-8.3,-2.7,.,.
COC(=O)c1cc(C(=O)OCC(=O)NC2CCCCCCC2)cc([N+](=O)[O-])c1,-3.2,3.6,16.6*,-8.8,-2.2,9.5,5.0
CC(=O)c1ccc(NC(=O)c2ccc(S(=O)(=O)N3CCCC3)cc2)cc1,2.9,-4.7,-3.4,1.2,2.3,.,.
O=C(Nc1nccs1)c1ccc(-c2ccc(F)c(Cl)c2)o1,4.4,4.3,27.3*,-9.9,2.2,1.8,16.0*
CCOC(=O)CNC(=O)N(C)[C@H]1C[C@H]2c3[nH]c4c(-c5ccccc5)cccc4c3CCN2C(=O)[C@H]1[C@H](C)O,.,-4.3,2.1,i,-363.9,.,.
Cc1cc2cc(CNC(=O)CC(C)C)ccc2n1C,22.6,-1.6,15.8*,-23.8,-9.7,-2.3,-13.0
COC(=O)[C@]12C[C@H](CC(=O)NCCc3ccccc3OC)C(=O)N(CCc3ccc(OC)c(OC)c3)C1=C[C@H](C(C)(C)C)O[C@@H]2C,.,4.3,-2.8,12.8,6.8,.,.
Cc1cc(C)cc(NC(=S)N2CCN(S(C)(=O)=O)CC2)c1,-0.9,5.9,16.2*,-7.0,2.2,0.2,0.1
Cc1cc(C(=O)COc2cccc3cccnc23)c(C)n1C,-190.2,4.9,29.6*,-70.5,-18.3,9.6,5.6
OC(c1ccccc1)(c1ccccc1)C1CCN(CCCOc2ccc(-c3ccncc3)cc2)CC1,.,4.0,1.8,-13.6,-5.0,.,.
Nc1c(SCCC(=O)O)ccc2c1C(=O)c1ccccc1C2=O,13.7,1.7,49.6*,2.3,1.7,6.2,27.2*
O=C(CSc1nnc(-c2cccnc2)n1-c1ccc(Cl)cc1)Nc1ccc(S(=O)(=O)Nc2nccs2)cc1,.,0.7,-4.9,3.7,0.9,.,.
C=CCN1C[C@@H](COCc2ccccc2)OCCS1(=O)=O,.,-0.9,-4.0,-8.5,-6.1,.,.
O=C(Cc1cccc2ccccc12)NC(NC(=S)Nc1ccccc1Cl)C(Cl)(Cl)Cl (configuration not stated),-9.7,2.4,24.5*,-2.0,0.6,0.5,-1.6
O=C(NC(NC(=S)Nc1ccccc1Cl)C(Cl)(Cl)Cl)c1cccc(Cl)c1 (configuration not stated),-30.2,-4.0,-3.6,14.1,7.7,.,.
COC(=O)c1ccc(C(C(=O)NCc2ccccc2)N(Cc2cccs2)C(=O)c2cnccn2)cc1 (configuration not stated),4.3,-1.1,-3.8,6.8,-2.0,.,.
Cc1cc(NC(=O)CSc2nnc(-c3ccoc3C)n2N)no1,0.8,0.4,-9.6,0.9,0.6,.,.
CCCCCC[C@@H](CCCc1ccccc1OC)CN(CCCC)S(C)(=O)=O,.,3.0,-4.6,3.3,0.1,.,.
CSc1ccc(-c2cnc(N3CCC(C(N)=O)CC3)s2)cc1,.,3.4,-2.5,-37.3,-11.6,.,.
O=C(COC(=O)CCCCCN=C1NS(=O)(=O)c2ccccc21)Nc1ccc(Cl)c(Cl)c1,-0.3,1.3,28.9*,10.4,3.5,6.9,5.2
COc1ccc(N(C)S(=O)(=O)c2cccc(C(=O)Nc3ccc(OC)nc3)c2)cc1,.,3.4,9.9,7.1,1.9,.,.
SMILES,MT1-MMP act inh,DDE Tn7 FP inh,Tn6 DDE FP,ADAM10 inh,ADAM17 inh,Tn6 DDE ctr,DDE Tn6 confirm
O=S(=O)(Nc1ccc(Cl)cc1NS(=O)(=O)c1ccccc1)c1ccccc1,-3.8,9.1,18.9*,18.2,3.8,3.7,1.2
CC12CCC(C(=O)NCC3CCCO3)(OC1=O)C2(C)C (configuration not stated),3.4,1.6,15.9*,3.6,-0.8,4.4,3.4
N#C/C(=C/C1=C(N2CCOCC2)C(=C/c2ccc(Cl)cc2Cl)/CC1)C(=O)Nc1ccccc1F,17.5,3.6,156.4*,-8.8,-5.9,0.0,11.3
CC(=O)c1ccc(NC(=O)C2CC(=O)N(Cc3ccccc3)C2)cc1 (configuration not stated),4.1,6.0,15.7*,-9.6,-4.0,-1.9,-2.8
Cc1ccc(C)c(-n2nnnc2SCC(=O)NNC(=O)c2ccco2)c1,-0.2,5.4,20.1*,-3.8,-1.2,-3.1,-4.6
O=C(CSc1nnc(-c2ccccc2)n1-c1ccccc1)NN=Cc1ccc(-c2ccccc2)cc1,.,0.3,-3.6,-4.4,-3.0,.,.
CC(C)(C)C(=O)NC1CCCCN(Cc2cccc(Cl)c2)C1=O (configuration not stated),.,3.8,5.8,-1.8,3.6,.,.
Cc1cc(C)c2ccc(N)nc2c1O,9.9,4.6,29.3*,-21.0,-3.3,-0.8,-9.1
COc1ccc(C(CNC(=O)C(=O)NC2CCCCC2)N2CCN(C)CC2)cc1 (configuration not stated),0.2,-3.1,15.9*,-2.3,-5.6,4.1,-1.0
COC(=O)Cc1cc(=O)oc2cc(OC)ccc12,4.7,-5.5,0.6,i,-219.9,.,.
CN(C)c1ccc(/C=C/C=C2/SC(=S)N(c3ccccc3)C2=O)cc1,-12.7,-1.5,31.0*,1.3,5.4,7.1,58.8*
NC(=O)NC(=O)COC(=O)c1ccc(Cl)c(S(=O)(=O)N(Cc2ccccc2)c2ccc(Cl)cc2)c1,5.1,8.0,-7.9,14.2,3.5,.,.
Cc1onc(-c2ccccc2Cl)c1C(=O)NCC(=O)O,1.3,1.6,-10.3,-0.5,-2.7,.,.
C=C(C)C1CC=C(C)/C(=N/NC(=O)c2ccc(NC(=O)CC)cc2)C1 (configuration not stated),4.3,6.4,-0.8,-4.2,-1.0,.,.
